Source: ChEMBL document CHEMBL3227917, “Structure-activity relationships of dimeric Catharanthus alkaloids. 2. Experimental antitumor activities of N-substituted deacetylvinblastine amide (vindesine) sulfates” (J Med Chem, 1979)

Tests used:
P388/VCR [1] = assay: Antitumor activity against mouse P388/VCR cells allografted in CD2F1 mouse assessed as increase in host lifespan at 1.08 mg/kg, ip administered on days 1, 5 and 9; type: functional; conditions: route intraperitoneal
Outline: (§1)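 Groups of eight male CD2F1 mice bearing P388 leukemia, run at NCI. Sulfate salts given ip on days 1, 5 and 9. Read-out is percent increase in lifespan.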

[2] = Antitumor activity against mouse Gardner lymphosarcoma allografted in C3H mouse assessed as tumor growth inhibition at 0.10 mg/kg, ip administered daily for 8 to 10 days; type: functional; conditions: route intraperitoneal, read-out: TGI
Outline: (§2)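 Gardner lymphosarcoma in C3H mice; sulfate salts unless noted, given ip daily for 8–10 days, treatment starting 8 days after tumor implantation. Tumor growth inhibition scored as –, 0–25%; +, 26–50%; ++, 51–75%; +++, 76–100%; T, lethal to ≥5 of 10 animals per group. Average of one or more tests.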

[3] = Antitumor activity against mouse P388/VCR/I/63 cells allografted in Dublin-CDF1 mouse assessed as increase in host lifespan at 0.7 mg/kg, ip administered on days 1, 5 and 9; type: functional; conditions: route intraperitoneal
P388/VCR [4] = assay: Antitumor activity against mouse P388/VCR cells allografted in B6D2F1 mouse assessed as increase in host lifespan at 0.90 mg/kg, ip administered on days 1, 5 and 9; type: functional; conditions: dose 0.9 mg/kg; route intraperitoneal
Outline: (§3)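 P388/VCR leukemia in groups of 10 B6D2F1 mice, run at Lilly using the cell strain received from NCI. Sulfate salts given ip on days 1, 5 and 9. Read-out is percent increase in lifespan.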

P388/S [5] = assay: Antitumor activity against mouse P388/S cells allografted in CD2F1 mouse assessed as increase in host lifespan at 0.648 mg/kg, ip administered on days 1, 5 and 9; type: functional; conditions: route intraperitoneal; outline: as §1
P388/VCR [6] = assay: Antitumor activity against mouse P388/VCR cells allografted in B6D2F1 mouse assessed as increase in host lifespan at 0.60 mg/kg, ip administered on days 1, 5 and 9; type: functional; conditions: dose 0.6 mg/kg; route intraperitoneal; outline: as §3
[7] = Antitumor activity against mouse P388/VCR/I/63 cells allografted in Dublin-CDF1 mouse assessed as increase in host lifespan at 1.0 mg/kg, ip administered on days 1, 5 and 9; type: functional; conditions: route intraperitoneal
P388/VCR [8] = assay: Antitumor activity against mouse P388/VCR cells allografted in CD2F1 mouse assessed as increase in host lifespan at 1.80 mg/kg, ip administered on days 1, 5 and 9; type: functional; conditions: dose 1.8 mg/kg; route intraperitoneal
Outline: (§4)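 Groups of eight male CD2F1 mice, tested at the NCI. Compounds were given as sulfate salts, dosed in mg/kg ip on days 1, 5 and 9. Activity was read as percent increase in lifespan against the leukemia line.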

P388/VCR [9] = assay: Antitumor activity against mouse P388/VCR cells allografted in B6D2F1 mouse assessed as increase in host lifespan at 1.20 mg/kg, ip administered on days 1, 5 and 9; type: functional; conditions: dose 1.2 mg/kg; route intraperitoneal; outline: as §3
[10] = Antitumor activity against mouse P1534 cells allografted in DBA2 mouse assessed as tumor growth inhibition at 1.6 mg/kg, ip administered on days 1,5 and 9; type: functional; conditions: route intraperitoneal, read-out: TGI
Outline: (§5)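 P1534(J) leukemia implanted sc in DBA2 mice; agent given ip on days 1, 5 and 9 at 1.6, 1.2, 0.9 and 0.6 mg/kg in a single experiment. Activity scored as growth inhibition, –, 0–25%; +, 26–50%; ++, 51–75%; +++, 76–100%.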

P388/S [11] = assay: Antitumor activity against mouse P388/S cells allografted in CD2F1 mouse assessed as increase in host lifespan at 1.80 mg/kg, ip administered on days 1, 5 and 9; type: functional; conditions: dose 1.8 mg/kg; route intraperitoneal; outline: as §4
P388/S [12] = assay: Antitumor activity against mouse P388/S cells allografted in CD2F1 mouse assessed as increase in host lifespan at 1.08 mg/kg, ip administered on days 1, 5 and 9; type: functional; conditions: route intraperitoneal; outline: as §1
[13] = Antitumor activity against mouse Gardner lymphosarcoma allografted in C3H mouse assessed as tumor growth inhibition at 0.30 mg/kg, ip administered daily for 8 to 10 days; type: functional; conditions: route intraperitoneal, read-out: TGI; outline: as §2
[14] = Toxicity in iv dosed mouse assessed as lethality; type: organism-based; conditions: in vivo
CHO [15] = assay: Mitotic arrest in CHO cells assessed as increase in cell accumulation at 0.02 ug/ml; type: functional, Cricetulus griseus
Outline: (§6)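 Chinese hamster ovary cells in tissue culture, scored for mitotic arrest as increase in cells in mitotic arrest over control: +++, 40–50%; ++, 15–40%; +, 10–15%; ±, 7–10%; –, 3–7%. Cytotoxicity noted separately.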

[16] = Antitumor activity against mouse P388/VCR/I/63 cells allografted in Dublin-CDF1 mouse assessed as day of host death at 1.6 mg/kg, ip administered on days 1, 5 and 9 (reference value: 10 days); type: functional; conditions: route intraperitoneal
P388/VCR [17] = assay: Antitumor activity against mouse P388/VCR cells allografted in CD2F1 mouse assessed as increase in host lifespan at 0.648 mg/kg, ip administered on days 1, 5 and 9; type: functional; conditions: route intraperitoneal; outline: as §1
Mus musculus [18] = assay: Toxicity in CD2F1 mouse allografted with mouse P388/VCR cells at 3.00 mg/kg, ip administered on days 1, 5 and 9; type: organism-based; design: dose 3 mg/kg, route intraperitoneal; conditions: in vivo
B16 [19] = assay: Antitumor activity against mouse B16 cells allografted in C57BL/6 mouse assessed as prolongation of host survival at 0.60 mg/kg, ip administered on days 1,5 and 9; type: functional; conditions: route intraperitoneal
Outline: (§7)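 B16 melanoma cells (10⁶ inoculum) implanted ip in C57BL/6 mice; groups of 10. Sulfate salts unless noted, given ip on days 1, 5 and 9. Single test. Survival prolongation is expressed as percent versus controls, with survivors counted on day 60. Toxic means deaths of ≥5 of 10 animals before the first control death.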

[20] = Antitumor activity against mouse P1534 cells allografted in DBA2 mouse assessed as tumor growth inhibition at 1.2 mg/kg, ip administered on days 1,5 and 9; type: functional; conditions: route intraperitoneal, read-out: TGI; outline: as §5
[21] = Antitumor activity against mouse P1534 cells allografted in DBA2 mouse assessed as tumor growth inhibition at 0.9 mg/kg, ip administered on days 1,5 and 9; type: functional; conditions: route intraperitoneal, read-out: TGI; outline: as §5
B16 [22] = assay: Antitumor activity against mouse B16 cells allografted in C57BL/6 mouse assessed as prolongation of host survival at 0.90 mg/kg, ip administered on days 1,5 and 9; type: functional; conditions: route intraperitoneal; outline: as §7
B16 [23] = assay: Antitumor activity against mouse B16 cells allografted in C57BL/6 mouse assessed as prolongation of host survival at 1.20 mg/kg, ip administered on days 1,5 and 9; type: functional; conditions: route intraperitoneal; outline: as §7
[24] = Antitumor activity against mouse Gardner lymphosarcoma allografted in C3H mouse assessed as tumor growth inhibition at 0.20 mg/kg, ip administered daily for 8 to 10 days; type: functional; conditions: route intraperitoneal, read-out: TGI; outline: as §2
CHO [25] = assay: Mitotic arrest in CHO cells assessed as increase in cell accumulation at 0.2 ug/ml; type: functional, Cricetulus griseus; outline: as §6
Mus musculus [26] = assay: Toxicity in CD2F1 mouse allografted with mouse P388/S cells at 3.00 mg/kg, ip administered on days 1, 5 and 9; type: organism-based; design: dose 3 mg/kg, route intraperitoneal; conditions: in vivo
[27] = Antitumor activity against mouse P388/VCR/I/63 cells allografted in Dublin-CDF1 mouse assessed as day of host death at 0.7 mg/kg, ip administered on days 1, 5 and 9 (reference value: 10 days); type: functional; conditions: route intraperitoneal
[28] = Antitumor activity against mouse P1534 cells allografted in DBA2 mouse assessed as tumor growth inhibition at 0.6 mg/kg, ip administered on days 1,5 and 9; type: functional; conditions: route intraperitoneal, read-out: TGI; outline: as §5
[29] = Antitumor activity against mouse P388/VCR/I/63 cells allografted in Dublin-CDF1 mouse assessed as increase in host lifespan at 1.6 mg/kg, ip administered on days 1, 5 and 9; type: functional; conditions: route intraperitoneal
[30] = Antitumor activity against mouse Gardner lymphosarcoma allografted in C3H mouse assessed as tumor growth inhibition at 0.05 mg/kg, ip administered daily for 8 to 10 days; type: functional; conditions: route intraperitoneal, read-out: TGI; outline: as §2
[31] = Antitumor activity against mouse Gardner lymphosarcoma allografted in C3H mouse assessed as tumor growth inhibition at 0.40 mg/kg, ip administered daily for 8 to 10 days; type: functional; conditions: route intraperitoneal, read-out: TGI; outline: as §2
[32] = Antitumor activity against mouse P388/VCR/I/63 cells allografted in Dublin-CDF1 mouse assessed as day of host death at 1.0 mg/kg, ip administered on days 1, 5 and 9 (reference value: 10 days); type: functional; conditions: route intraperitoneal
CHO [33] = assay: Mitotic arrest in CHO cells assessed as increase in cell accumulation at 0.002 ug/ml; type: functional, Cricetulus griseus; outline: as §6

SMILES: CC[C@]1(O)C[C@H]2CN(CCc3c([nH]c4ccccc34)[C@@](C(=O)OC)(c3cc4c(cc3OC)N(C)[C@H]3[C@@](O)(C(=O)NCCSSCCNC(=O)[C@@]5(O)[C@H](O)[C@]6(CC)C=CCN7CC[C@@]8(c9cc([C@@]%10(C(=O)OC)C[C@@H]%11CN(CCc%12c%10[nH]c%10ccccc%12%10)C[C@](O)(CC)C%11)c(OC)cc9N(C)[C@@H]58)[C@@H]76)[C@H](O)[C@]5(CC)C=CCN6CC[C@]43[C@@H]65)C2)C1.O=S(=O)(O)O
- Activity (P388/VCR [1]): 46%
- inhibition in vivo at 0.1 mg/kg [2]: 0%
- Activity [3]: 85%
- Activity (P388/VCR [4]): 54%
- Activity (P388/S [5]): 129%
- Activity (P388/VCR [6]): 35%
- Activity [7]: 115%
- Activity (P388/VCR [8]): 33%
- Activity (P388/VCR [9]): 22%
- inhibition in vivo at 1.6 mg/kg [10]: 76%
- Activity (P388/S [11]): 50%
- Activity (P388/S [12]): 96%
- inhibition in vivo at 0.3 mg/kg [13]: 76%
- LD50 [14]: 6.9 mg/kg
- Activity (CHO [15]): 10%
- Activity [16]: 24.5 days
- Activity (P388/VCR [17]): 50%
- Activity (Mus musculus [18]): Toxic
- survival at 0.6 mg/kg (B16 [19]): 115%
- inhibition in vivo at 1.2 mg/kg [20]: 76%
- inhibition in vivo at 0.9 mg/kg [21]: 51%
- survival at 0.9 mg/kg (B16 [22]): 170%
- survival at 1.2 mg/kg (B16 [23]): 170%
- inhibition in vivo at 0.2 mg/kg [24]: 51%
- Activity (CHO [25]): 15%
- Activity (Mus musculus [26]): Toxic
- Activity [27]: 18.5 days
- inhibition in vivo at 0.6 mg/kg [28]: 26%
- Activity [29]: 145%
- inhibition in vivo at 0.05 mg/kg [30]: 0%
- inhibition in vivo at 0.4 mg/kg [31]: 76%
- Activity [32]: 21.5 days
- Activity (CHO [33]): 3%
